Measured values from ChEMBL document CHEMBL1149392, “PTP-1B inhibitors: cyclopenta[d][1,2]-oxazine derivatives” (Bioorg Med Chem Lett, 2006).

Legend:
[1] = molecular target: Tyrosine-protein phosphatase YopH (Yersinia enterocolitica, UniProt P15273); test: Inhibitory activity against YOP protein tyrosine phosphatase
How it was run: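 Counter-screen against Yop phosphatase within a nine-phosphatase selectivity panel. Fluorescein diphosphate substrate at 20 μM, the same level as in the PTP-1B assay. Potency is reported as IC50 (μM).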

[2] = molecular target: T1, Receptor-type tyrosine-protein phosphatase C (Homo sapiens, UniProt P08575); test: Inhibitory activity against CD45 phosphatase
T1 sequence (P08575 whole entry): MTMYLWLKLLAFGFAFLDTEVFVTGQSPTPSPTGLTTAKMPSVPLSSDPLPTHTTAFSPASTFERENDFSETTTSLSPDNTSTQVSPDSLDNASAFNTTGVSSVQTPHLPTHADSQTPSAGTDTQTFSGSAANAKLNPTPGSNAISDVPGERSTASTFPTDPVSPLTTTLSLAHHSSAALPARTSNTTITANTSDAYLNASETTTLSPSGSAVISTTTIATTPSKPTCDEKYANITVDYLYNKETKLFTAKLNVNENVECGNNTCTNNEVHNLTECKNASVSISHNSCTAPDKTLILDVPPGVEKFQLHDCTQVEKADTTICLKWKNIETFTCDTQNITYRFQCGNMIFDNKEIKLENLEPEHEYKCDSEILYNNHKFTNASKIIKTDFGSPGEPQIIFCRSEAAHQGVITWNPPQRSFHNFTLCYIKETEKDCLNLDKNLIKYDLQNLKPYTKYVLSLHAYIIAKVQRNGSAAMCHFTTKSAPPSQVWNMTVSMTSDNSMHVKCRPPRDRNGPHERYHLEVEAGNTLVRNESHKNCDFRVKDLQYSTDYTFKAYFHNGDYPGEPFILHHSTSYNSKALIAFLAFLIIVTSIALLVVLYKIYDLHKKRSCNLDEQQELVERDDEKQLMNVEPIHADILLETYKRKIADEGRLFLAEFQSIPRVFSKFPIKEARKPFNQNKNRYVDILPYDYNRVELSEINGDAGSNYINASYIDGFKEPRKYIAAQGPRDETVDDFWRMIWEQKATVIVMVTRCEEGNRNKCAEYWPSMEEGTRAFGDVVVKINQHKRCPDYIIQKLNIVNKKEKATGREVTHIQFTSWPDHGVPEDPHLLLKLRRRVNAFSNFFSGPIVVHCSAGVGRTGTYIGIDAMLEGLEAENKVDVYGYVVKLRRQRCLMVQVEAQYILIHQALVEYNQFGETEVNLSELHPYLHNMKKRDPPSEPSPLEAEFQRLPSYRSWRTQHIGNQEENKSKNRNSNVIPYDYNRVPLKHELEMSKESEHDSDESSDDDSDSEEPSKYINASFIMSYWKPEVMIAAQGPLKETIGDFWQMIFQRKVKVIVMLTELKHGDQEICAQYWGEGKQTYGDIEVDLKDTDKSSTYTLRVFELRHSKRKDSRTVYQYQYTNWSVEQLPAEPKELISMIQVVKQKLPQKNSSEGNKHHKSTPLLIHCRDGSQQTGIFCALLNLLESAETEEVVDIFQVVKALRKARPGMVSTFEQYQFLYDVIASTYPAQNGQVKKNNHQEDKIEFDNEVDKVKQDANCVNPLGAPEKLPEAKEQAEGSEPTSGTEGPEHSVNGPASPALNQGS
How it was run: (§1)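 Selectivity panel of nine phosphatases, each assayed with fluorescein diphosphate at the same concentration as in the PTP-1B assay (20 μM). IC50 values (μM) reported.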

[3] = molecular target: T2, Tyrosine-protein phosphatase non-receptor type 1 (Homo sapiens, UniProt P18031); test: Inhibitory activity against recombinant human PTP1B
T2 sequence (P18031 whole entry): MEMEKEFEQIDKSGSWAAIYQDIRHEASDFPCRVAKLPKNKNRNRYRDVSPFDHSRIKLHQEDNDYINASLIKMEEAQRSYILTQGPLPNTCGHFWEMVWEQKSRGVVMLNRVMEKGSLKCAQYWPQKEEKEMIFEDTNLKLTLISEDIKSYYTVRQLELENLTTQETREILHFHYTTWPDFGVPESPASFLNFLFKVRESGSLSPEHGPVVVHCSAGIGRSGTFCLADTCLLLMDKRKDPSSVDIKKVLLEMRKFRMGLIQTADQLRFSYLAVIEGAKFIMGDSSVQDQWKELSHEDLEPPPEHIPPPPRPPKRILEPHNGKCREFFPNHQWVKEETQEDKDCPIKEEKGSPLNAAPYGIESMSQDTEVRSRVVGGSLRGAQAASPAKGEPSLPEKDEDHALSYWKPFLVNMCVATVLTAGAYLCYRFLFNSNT
How it was run: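 Recombinant human PTP-1B (0.1 μg) incubated with 20 μM fluorescein diphosphate and compound in 30 mM Tris, 75 mM NaCl, 0.67 mM EDTA, 1 mM DTT, pH 8.0, for 1 h at room temperature. Product fluorescein monophosphate read by fluorescence (ex 485 nm, em 538 nm). IC50 reported.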

[4] = molecular target: T3, M-phase inducer phosphatase 3 (Homo sapiens, UniProt P30307); test: Inhibitory activity against cdc25C phosphatase; how it was run: as §1
T3 sequence (P30307 whole entry): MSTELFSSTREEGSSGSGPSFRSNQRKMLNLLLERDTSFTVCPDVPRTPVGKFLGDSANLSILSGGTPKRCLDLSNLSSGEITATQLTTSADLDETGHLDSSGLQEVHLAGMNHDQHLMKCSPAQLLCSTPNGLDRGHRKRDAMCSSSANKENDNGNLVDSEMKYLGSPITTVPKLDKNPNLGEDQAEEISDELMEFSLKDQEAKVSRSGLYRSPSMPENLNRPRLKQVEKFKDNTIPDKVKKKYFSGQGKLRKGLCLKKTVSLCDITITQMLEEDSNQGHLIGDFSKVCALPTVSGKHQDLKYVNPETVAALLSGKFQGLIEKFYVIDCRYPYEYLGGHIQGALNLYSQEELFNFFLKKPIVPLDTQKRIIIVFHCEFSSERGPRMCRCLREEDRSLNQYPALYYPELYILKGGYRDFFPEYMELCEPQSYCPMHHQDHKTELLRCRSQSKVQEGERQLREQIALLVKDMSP

[5] = molecular target: T4, M-phase inducer phosphatase 1 (Homo sapiens, UniProt P30304); test: Inhibitory activity against cdc25A phosphatase; how it was run: as §1
T4 sequence (P30304 whole entry): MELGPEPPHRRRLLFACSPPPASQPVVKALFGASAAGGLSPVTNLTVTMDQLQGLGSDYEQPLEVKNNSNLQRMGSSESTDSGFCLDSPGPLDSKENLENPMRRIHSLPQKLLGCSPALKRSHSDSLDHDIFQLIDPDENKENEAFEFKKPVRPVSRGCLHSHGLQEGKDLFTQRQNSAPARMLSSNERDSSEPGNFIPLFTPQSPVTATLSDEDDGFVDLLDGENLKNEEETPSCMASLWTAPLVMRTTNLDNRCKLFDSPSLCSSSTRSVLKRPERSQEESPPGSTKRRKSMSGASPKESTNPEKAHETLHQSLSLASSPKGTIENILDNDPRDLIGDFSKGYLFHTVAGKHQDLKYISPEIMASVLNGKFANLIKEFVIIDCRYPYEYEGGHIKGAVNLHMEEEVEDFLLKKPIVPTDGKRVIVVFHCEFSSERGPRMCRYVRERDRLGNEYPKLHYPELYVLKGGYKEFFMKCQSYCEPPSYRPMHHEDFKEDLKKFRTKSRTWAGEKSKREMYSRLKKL

Chain of Tyrosine-protein phosphatase YopH (P15273 whole entry): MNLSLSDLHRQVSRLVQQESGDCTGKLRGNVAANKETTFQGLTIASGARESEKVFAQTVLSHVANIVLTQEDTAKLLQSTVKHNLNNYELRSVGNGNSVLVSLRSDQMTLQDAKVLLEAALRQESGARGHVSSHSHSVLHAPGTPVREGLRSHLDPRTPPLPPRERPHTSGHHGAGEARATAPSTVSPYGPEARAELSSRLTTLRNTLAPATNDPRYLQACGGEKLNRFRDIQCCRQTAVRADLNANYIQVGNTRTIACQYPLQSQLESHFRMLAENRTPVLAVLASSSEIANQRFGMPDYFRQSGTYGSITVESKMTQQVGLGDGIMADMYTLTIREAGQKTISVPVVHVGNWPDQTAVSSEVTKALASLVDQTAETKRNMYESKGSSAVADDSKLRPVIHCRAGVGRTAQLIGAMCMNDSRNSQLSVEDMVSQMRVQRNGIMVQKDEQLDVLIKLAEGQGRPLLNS

Compound | IC50 [1] [nM] | IC50 [2] [nM] | IC50 [3] [nM] | IC50 [4] [µM] | IC50 [5] [µM]
COc1ccc(C(=O)c2ccc3c(-c4ccc(OCC(=O)O)cc4)nocc2-3)cc1 | 5710 | 28800 | 800 | 61.7 | 73.3
CCCCCCCCCCCCCCc1ccc(C(=O)c2ccc3c(-c4ccc(OCC(=O)O)cc4)nocc2-3)cc1 | 550 | 150 | 140 | 2.27 | 1.33
NCc1ccc(C(=O)c2ccc3c(-c4ccc(OCC(=O)O)cc4)nocc2-3)cc1 | 1190 | 1230 | 2160 | > 10 | 10
